In ChEMBL document CHEMBL1806486, “Discovery and evaluation of 3-phenyl-1H-5-pyrazolylamine-based derivatives as potent, selective and efficacious inhibitors of FMS-like tyrosine kinase-3 (FLT3)” (Bioorg Med Chem, 2011):
Activity calls are given as the source filed them. No cut-off for these calls is given here.

Key:
MOLM-13 [1] = experiment: Antitumor activity against human MOLM13 cells xenografted in athymic nu/nu nude mouse assessed as tumor growth regression at 50 mg/kg, iv qd administered for 1 to 5 and 8 to 12 days; assay type: functional, organism-based; set-up: dose 50 mg/kg
In short: (§1)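 Athymic nu/nu mice (9 weeks old) received 1 × 10^6 MOLM-13 cells s.c. in the left flank. They were randomized at a mean tumor volume of about 200 mm3, with 7–8 per group. Dosing was iv once daily at 10 or 50 mg/kg on days 1–5 and 8–12, in 10% DMSO/20% Cremophor/70% saline. Vehicle controls were dosed the same way. Caliper volume = (width × length²)/2, reported as mean ± SEM.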

[2] = Half life in Sprague-Dawley rat at 5 mg/kg, iv and 20 mg/kg, po; assay type: ADME, organism-based; settings: in vivo
[3] = target: Vascular endothelial growth factor receptor 2 (Homo sapiens, UniProt P35968); experiment: Inhibition of recombinant GST-tagged VEGFR2 expressed in Sf9 insect cells after 120 mins by Kinase-Glo assay; assay type: cell-based
[4] = Antiproliferation activity against human RS4:11 cells expressing wild type FLT3 after 72 hrs by MTS method; assay type: functional; settings: RS4-11, 72 h
MOLT-4 = experiment: Antiproliferation activity against human MOLT4 after 72 hrs by MTS method; assay type: functional; settings: MOLT-4, 72 h
MOLM-13 [5] = experiment: Antiproliferation activity against human MOLM13 cells expressing FLT3 mutation assessed as cell viability after 72 hrs by MTS method; assay type: functional; settings: MOLM-13, 72 h
[6] = target: Platelet-derived growth factor receptor beta (Homo sapiens) (UniProt P09619); experiment: Inhibition of PDGFR beta at 0.1 uM
Platelet-derived growth factor receptor beta (Homo sapiens), sequence (P09619 whole entry): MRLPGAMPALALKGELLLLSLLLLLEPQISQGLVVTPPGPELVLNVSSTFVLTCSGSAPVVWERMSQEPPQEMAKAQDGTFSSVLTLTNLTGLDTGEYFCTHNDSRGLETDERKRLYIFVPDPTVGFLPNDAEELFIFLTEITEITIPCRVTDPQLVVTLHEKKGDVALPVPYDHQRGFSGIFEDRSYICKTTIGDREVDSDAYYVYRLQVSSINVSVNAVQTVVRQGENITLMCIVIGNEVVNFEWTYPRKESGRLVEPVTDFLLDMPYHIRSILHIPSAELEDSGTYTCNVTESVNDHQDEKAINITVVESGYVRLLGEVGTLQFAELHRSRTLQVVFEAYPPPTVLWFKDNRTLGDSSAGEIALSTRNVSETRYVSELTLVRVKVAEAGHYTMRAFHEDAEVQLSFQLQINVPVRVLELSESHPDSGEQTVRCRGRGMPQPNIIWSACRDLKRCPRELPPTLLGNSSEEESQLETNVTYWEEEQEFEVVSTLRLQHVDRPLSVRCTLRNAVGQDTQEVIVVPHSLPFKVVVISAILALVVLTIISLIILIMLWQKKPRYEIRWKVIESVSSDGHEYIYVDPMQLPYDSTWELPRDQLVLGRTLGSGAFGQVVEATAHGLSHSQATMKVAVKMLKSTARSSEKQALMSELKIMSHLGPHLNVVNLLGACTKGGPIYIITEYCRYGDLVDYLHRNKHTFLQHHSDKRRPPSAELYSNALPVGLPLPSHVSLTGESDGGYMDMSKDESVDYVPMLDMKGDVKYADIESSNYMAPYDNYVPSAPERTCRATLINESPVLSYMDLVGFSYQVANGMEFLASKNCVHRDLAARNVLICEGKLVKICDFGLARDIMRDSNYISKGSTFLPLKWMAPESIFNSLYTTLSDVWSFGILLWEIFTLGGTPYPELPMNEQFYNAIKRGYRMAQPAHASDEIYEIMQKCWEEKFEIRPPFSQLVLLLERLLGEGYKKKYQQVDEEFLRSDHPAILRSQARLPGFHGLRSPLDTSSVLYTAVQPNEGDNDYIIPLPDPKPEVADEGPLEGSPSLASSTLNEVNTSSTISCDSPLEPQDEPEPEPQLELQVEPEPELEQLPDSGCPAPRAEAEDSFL

MV4-11 = experiment: Antitumor activity against human MV4-11 cells xenografted in athymic nu/nu nude mouse assessed as inhibition of tumor growth at 50 mg/kg, iv qd for 1 to 5 and 8 to 12 days measured after completion of treatment; assay type: functional, organism-based; set-up: dose 50 mg/kg
In short: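 Nude nu/nu mice (9 weeks old) received 1 × 10^6 MV4;11 cells s.c. in the left flank. Treatment began at a mean tumor volume of about 500 mm3, with n = 8 per group. Dosing was iv once daily at 10, 25 or 50 mg/kg on days 1–5 and 8–12, in DMSO/Cremophor/saline vehicle, with vehicle controls. Tumor volume was measured by caliper as (width × length²)/2.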

[7] = Clearance in Sprague-Dawley rat at 5 mg/kg, iv and 20 mg/kg, po; assay type: ADME, organism-based; settings: in vivo
[8] = target: High affinity nerve growth factor receptor (Homo sapiens) (UniProt P04629); experiment: Inhibition of TRKA at 0.1 uM
MOLM-13 [9] = experiment: Antitumor activity against human MOLM13 cells xenografted in athymic nu/nu nude mouse assessed as inhibition of tumor growth at 10 mg/kg, iv qd administered for 1 to 5 and 8 to 12 days measured during first 5 days of treatment; assay type: functional, organism-based; set-up: dose 10 mg/kg; in short: as §1
[10] = Volume of distribution at steady state in Sprague-Dawley rat at 5 mg/kg, iv and 20 mg/kg, po; assay type: ADME, organism-based; settings: in vivo, read-out: Vdss
[11] = AUC (0 to infinity) in Sprague-Dawley rat at 5 mg/kg, iv and 20 mg/kg, po; assay type: ADME, organism-based; settings: plasma
Mus musculus = experiment: Toxicity in athymic nu/nu nude mouse harboring xenografted human MV4:11 cells assessed as reduction of body weight at 50 mg/kg, iv for continuous 5 days; assay type: organism-based; set-up: dose 50 mg/kg, route intravenous; scale not given: the % may be the effect or the level left; settings: in vivo, 120 h
MOLM-13 [12] = experiment: Antitumor activity against human MOLM13 cells xenografted in iv dosed athymic nu/nu nude mouse assessed as inhibition of tumor growth administered qd for two weeks; assay type: functional, organism-based; in short: as §1
[13] = target: Macrophage colony-stimulating factor 1 receptor (Homo sapiens) (UniProt P07333); experiment: Inhibition of CSF1R at 0.1 uM
Macrophage colony-stimulating factor 1 receptor (Homo sapiens), sequence (P07333 whole entry): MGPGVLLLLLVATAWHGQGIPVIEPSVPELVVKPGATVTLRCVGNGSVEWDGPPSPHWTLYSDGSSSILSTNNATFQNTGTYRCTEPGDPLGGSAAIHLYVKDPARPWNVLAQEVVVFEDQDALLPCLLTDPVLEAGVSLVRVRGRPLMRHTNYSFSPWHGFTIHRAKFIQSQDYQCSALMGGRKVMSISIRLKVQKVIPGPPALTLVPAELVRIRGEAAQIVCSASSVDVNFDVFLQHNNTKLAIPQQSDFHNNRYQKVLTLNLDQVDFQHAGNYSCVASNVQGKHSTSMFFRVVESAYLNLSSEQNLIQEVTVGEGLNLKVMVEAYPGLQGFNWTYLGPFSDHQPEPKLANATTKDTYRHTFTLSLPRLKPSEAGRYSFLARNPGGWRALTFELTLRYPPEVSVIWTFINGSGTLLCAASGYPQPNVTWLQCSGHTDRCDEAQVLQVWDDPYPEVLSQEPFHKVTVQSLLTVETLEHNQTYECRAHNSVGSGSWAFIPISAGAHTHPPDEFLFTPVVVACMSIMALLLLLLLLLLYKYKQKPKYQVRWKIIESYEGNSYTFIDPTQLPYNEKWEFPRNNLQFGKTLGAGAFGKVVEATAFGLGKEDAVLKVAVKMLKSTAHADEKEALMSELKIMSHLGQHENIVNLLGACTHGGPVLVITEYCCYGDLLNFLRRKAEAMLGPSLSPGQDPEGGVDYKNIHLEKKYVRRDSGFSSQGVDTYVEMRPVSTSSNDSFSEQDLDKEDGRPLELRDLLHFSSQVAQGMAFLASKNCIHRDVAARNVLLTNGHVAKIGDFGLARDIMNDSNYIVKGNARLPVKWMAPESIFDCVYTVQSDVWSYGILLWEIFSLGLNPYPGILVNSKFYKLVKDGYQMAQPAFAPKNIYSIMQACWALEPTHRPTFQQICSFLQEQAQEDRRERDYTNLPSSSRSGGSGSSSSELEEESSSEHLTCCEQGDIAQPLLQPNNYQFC

U-937 = experiment: Antiproliferation activity against human FLT3 gene-deficient U937 cells after 72 hrs by MTS method; assay type: functional; settings: U-937, 72 h
[14] = target: Mast/stem cell growth factor receptor Kit (Homo sapiens) (UniProt P10721); experiment: Inhibition of c-Kit at 0.1 uM
[15] = target: Proto-oncogene tyrosine-protein kinase Src (Homo sapiens) (UniProt P12931); experiment: Inhibition of SRC at 0.1 uM
Proto-oncogene tyrosine-protein kinase Src (Homo sapiens), sequence (P12931 2-536 limits assumed): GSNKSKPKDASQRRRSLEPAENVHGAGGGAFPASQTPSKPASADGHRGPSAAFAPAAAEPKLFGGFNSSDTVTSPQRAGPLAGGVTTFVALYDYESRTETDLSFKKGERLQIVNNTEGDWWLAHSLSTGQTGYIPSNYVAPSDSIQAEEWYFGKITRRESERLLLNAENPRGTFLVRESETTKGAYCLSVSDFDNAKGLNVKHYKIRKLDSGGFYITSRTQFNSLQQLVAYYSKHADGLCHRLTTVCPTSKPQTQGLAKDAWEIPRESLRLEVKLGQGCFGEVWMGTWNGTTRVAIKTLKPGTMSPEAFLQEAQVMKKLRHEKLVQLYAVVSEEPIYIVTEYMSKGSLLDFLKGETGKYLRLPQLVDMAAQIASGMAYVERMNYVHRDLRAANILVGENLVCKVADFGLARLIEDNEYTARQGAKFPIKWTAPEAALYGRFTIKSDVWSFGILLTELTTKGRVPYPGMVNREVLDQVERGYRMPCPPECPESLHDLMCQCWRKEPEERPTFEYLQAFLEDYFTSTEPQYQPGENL

[16] = target: Vascular endothelial growth factor receptor 3 (Homo sapiens) (UniProt P35916); experiment: Inhibition of VEGFR3 at 0.1 uM
Vascular endothelial growth factor receptor 3 (Homo sapiens), sequence (P35916 whole entry): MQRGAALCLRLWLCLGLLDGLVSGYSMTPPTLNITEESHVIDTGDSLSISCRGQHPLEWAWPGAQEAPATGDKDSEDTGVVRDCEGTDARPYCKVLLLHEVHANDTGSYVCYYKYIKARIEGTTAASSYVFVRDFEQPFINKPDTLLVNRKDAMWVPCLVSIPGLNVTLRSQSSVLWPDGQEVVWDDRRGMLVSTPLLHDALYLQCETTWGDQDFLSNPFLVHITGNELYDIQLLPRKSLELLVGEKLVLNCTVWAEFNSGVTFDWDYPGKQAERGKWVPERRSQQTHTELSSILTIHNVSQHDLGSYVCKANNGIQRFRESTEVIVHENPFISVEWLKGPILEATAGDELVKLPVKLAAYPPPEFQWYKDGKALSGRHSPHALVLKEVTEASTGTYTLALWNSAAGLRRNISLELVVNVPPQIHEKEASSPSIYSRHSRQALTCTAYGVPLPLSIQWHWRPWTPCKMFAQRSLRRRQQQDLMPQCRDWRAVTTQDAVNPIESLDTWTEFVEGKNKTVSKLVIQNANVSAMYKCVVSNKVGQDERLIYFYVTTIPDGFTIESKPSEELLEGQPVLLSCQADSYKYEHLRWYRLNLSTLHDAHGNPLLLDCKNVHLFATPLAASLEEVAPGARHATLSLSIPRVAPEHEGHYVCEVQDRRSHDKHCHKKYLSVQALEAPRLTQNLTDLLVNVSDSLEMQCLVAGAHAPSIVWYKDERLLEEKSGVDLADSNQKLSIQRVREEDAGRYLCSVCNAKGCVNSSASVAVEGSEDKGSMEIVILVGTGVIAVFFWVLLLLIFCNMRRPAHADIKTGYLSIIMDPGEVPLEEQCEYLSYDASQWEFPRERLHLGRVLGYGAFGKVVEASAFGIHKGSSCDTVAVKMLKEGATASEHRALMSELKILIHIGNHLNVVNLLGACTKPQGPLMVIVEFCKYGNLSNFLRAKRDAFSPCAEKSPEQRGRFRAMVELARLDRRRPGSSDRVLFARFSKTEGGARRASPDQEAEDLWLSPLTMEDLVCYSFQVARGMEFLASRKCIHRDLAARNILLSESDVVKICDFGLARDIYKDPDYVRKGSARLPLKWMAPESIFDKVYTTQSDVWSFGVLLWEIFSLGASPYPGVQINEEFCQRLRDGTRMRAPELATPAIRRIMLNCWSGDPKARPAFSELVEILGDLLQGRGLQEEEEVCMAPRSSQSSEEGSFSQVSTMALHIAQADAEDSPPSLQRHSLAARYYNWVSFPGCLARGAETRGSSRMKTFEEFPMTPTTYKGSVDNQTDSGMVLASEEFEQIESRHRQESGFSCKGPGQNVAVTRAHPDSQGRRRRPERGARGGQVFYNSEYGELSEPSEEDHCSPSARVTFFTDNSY

[17] = target: Platelet-derived growth factor receptor alpha (Homo sapiens) (UniProt P16234); experiment: Inhibition of PDGFR alpha at 0.1 uM
Platelet-derived growth factor receptor alpha (Homo sapiens), sequence (P16234 whole entry): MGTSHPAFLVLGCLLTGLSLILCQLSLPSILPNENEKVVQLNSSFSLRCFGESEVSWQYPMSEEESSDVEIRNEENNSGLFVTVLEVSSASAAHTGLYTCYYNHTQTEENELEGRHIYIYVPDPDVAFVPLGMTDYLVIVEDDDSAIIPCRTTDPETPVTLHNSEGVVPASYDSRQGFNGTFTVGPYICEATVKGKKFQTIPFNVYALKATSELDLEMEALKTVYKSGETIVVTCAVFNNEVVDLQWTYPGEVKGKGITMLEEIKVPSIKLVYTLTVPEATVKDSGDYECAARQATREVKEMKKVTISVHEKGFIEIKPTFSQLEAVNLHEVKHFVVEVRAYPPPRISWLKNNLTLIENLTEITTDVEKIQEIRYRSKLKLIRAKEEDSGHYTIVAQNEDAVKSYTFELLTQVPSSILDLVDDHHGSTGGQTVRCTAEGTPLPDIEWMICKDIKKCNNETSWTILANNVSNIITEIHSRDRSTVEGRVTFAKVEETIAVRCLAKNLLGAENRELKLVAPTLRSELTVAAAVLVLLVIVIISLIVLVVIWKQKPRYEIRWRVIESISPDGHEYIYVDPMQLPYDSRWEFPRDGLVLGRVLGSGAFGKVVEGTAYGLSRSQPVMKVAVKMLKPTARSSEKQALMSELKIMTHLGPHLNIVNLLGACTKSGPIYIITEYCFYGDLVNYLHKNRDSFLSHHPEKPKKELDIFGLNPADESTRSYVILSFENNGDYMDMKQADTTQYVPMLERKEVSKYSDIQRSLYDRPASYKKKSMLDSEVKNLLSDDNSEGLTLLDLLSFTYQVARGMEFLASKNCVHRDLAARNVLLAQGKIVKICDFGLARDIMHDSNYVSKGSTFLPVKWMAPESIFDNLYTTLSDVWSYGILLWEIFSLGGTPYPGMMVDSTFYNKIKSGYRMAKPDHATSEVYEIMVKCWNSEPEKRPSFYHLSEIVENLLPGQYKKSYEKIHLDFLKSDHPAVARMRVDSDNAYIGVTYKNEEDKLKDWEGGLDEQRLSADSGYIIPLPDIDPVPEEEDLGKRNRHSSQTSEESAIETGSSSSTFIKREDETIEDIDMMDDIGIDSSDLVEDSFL

Aurora kinase A = target: T1, Aurora kinase A (Homo sapiens, UniProt O14965); experiment: Inhibition of recombinant GST-tagged Aurora A expressed in Sf9 insect cells after 90 mins by Kinase-Glo assay
T1 sequence (O14965 whole entry): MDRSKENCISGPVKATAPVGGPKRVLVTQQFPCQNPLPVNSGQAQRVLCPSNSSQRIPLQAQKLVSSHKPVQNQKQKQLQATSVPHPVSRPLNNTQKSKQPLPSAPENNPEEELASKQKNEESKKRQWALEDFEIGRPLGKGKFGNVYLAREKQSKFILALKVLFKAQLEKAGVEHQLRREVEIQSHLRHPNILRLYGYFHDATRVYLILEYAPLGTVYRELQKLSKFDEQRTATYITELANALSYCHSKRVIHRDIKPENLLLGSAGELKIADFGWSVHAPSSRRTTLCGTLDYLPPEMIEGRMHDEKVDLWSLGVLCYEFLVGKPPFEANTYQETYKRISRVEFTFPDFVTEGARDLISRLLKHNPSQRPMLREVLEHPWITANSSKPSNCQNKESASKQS
In short: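 GST-Aurora A kinase domain (S123–S401, 150 ng) from Sf9 cells. Buffer was 50 mM Tris-HCl pH 7.4 with 10 mM NaCl, 10 mM MgCl2, 0.01% BSA and 1 mM DTT. Kinase-Glo Plus was added for 20 min at 25 °C before the luminescence read.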

half-life [2]: 4.2 h
IC50 [3]: 290 nM
GI50 (MOLT-4): 7400 nM
GI50 (MOLM-13 [5]): 21 nM
inhibition [6]: 18%
clearance [7]: 57.4 mL/min/kg
inhibition [8]: 96%
Vd [10]: 6.6 L/kg
AUC(0-inf) [11]: 1400 ng·h/mL
inhibition [13]: 16%
GI50 (U-937): > 20000 nM
inhibition [14]: 27%
inhibition [15]: 44%
inhibition [16]: 31%
inhibition [17]: 24%
IC50 (Aurora kinase A): 290 nM
SMILES: Cc1nc(Nc2cc(-c3cccc(NS(=O)(=O)c4ccccc4)c3)n[nH]2)cc(N2CCN(C)CC2)n1
Activity (MOLM-13 [1]): Active
GI50 [4]: 10000 nM
Activity (MV4-11): Active
Activity (MOLM-13 [9]): Active
Activity (Mus musculus): < 3%
Activity (MOLM-13 [12]): Dose-dependent effect
